Published values gathered from unrelated publications.
Lines come from different studies, so protocols differ. Values after ≈ are worked out from the molar mass of the structure shown.

| SMILES | organism | test | system | setting | measurement | value |
| --- | --- | --- | --- | --- | --- | --- |
| CO[C@H]1/C=C/O[C@@]2(C)Oc3c(C)c(O)c4c(O)c(c(/C=N/N5CCN(C)CC5)c(O)c4c3C2=O)NC(=O)/C(C)=C\C=C\[C@H](C)[C@H](O)[C@@H](C)[C@@H](O)[C@@H](C)[C@H](OC(C)=O)[C@@H]1C | Acinetobacter baumannii | microbial growth, broth dilution | ATCC19606 | drug-resistant strain | MIC | 1 µg/mL (≈ 1.22 µM) |
| COC(=O)c1cc(-c2cccc(NC(=S)Nc3ccc(C)cc3)c2)on1 | Acinetobacter baumannii | microbial growth, broth dilution | BAA1605 | – | MIC | > 64 µg/mL |
| CC1CCC2(CC1)SCC(=O)N2NC(=O)c1[nH]c2ccc(Cl)cc2c1-c1ccccc1 (centres unmarked) | Enterovirus B | viral replication, inhibitor | Vero, B4 | – | EC50 | > 100 µM |
| COC(=O)c1cc(-c2cccc(NC(=O)Nc3ccc(F)cc3)c2)on1 | Acinetobacter baumannii | microbial growth, broth dilution | BAA1605 | – | MIC | > 64 µg/mL |
| C[n+]1c(/C=C/c2ccc(O)cc2)cc(/C=C2\Sc3ccccc3N2CCCN2CCOCC2)c2ccccc21.[I-] | Acinetobacter baumannii | microbial growth, broth dilution | ATCC19606 | drug-resistant strain | MIC | > 64 µg/mL |
| CC1CC(C)(C)CC2(C1)SCC(=O)N2NC(=O)c1[nH]c2ccc(Cl)cc2c1-c1ccccc1 (centres unmarked) | Enterovirus B | viral replication, inhibitor | Vero, B4 | – | EC50 | > 100 µM |
| O=C(Nc1cccc(-c2cc(C(=O)O)no2)c1)Nc1ccc(Cl)c(Cl)c1 | Acinetobacter baumannii | microbial growth, broth dilution | BAA1605 | – | MIC | > 64 µg/mL |
| C=C1CC[C@H](O)C/C1=C/C=C1\CCC[C@]2(C)[C@@H]([C@H](C)/C=C/[C@H](C)C(C)C)CC[C@@H]12 | Hepatitis C virus | viral replication, inhibitor, luciferase | GETYPE2A | 5 days, replicon | EC50 | 13 µM |
| COc1cccc(OC)c1C(=O)N[C@@H]1C(=O)N2[C@@H]1SC(C)(C)[C@@H]2C(=O)O | Acinetobacter baumannii | microbial growth, broth dilution | ATCC19606 | drug-resistant strain | MIC | > 256 µg/mL |
| CC(C)(CO)C(=O)SCCOP(=O)(NCc1ccccc1)OC[C@H]1O[C@@H](n2cnc3c(=O)[nH]c(N)nc32)[C@](C)(O)[C@@H]1O (mixture of isomers) | Hepatitis C virus | viral replication, inhibitor | Huh-7, GETYPE1 | replicon | EC90 | 0.9 µM |
| C=C[C@@H]1C[C@]1(NC(=O)[C@@H]1C[C@@H]2CN1C(=O)[C@H](C(C)(C)C)NC(=O)O[C@@H]1C[C@H]1CCCCCc1nc3ccc(OC)cc3nc1O2)C(=O)NS(=O)(=O)C1CC1 | Hepatitis C virus | viral replication, inhibitor, luciferase | Huh-7, GETYPE1B | 96 h, replicon | IC50 | 0.0466 µM |
| CC1CC(C)(C)CC2(C1)SC(C)C(=O)N2NC(=O)c1[nH]c2ccc(Cl)cc2c1-c1ccccc1 (centres unmarked) | Enterovirus B | viral replication, inhibitor | Vero, B4 | – | EC50 | > 100 µM |
| COC(=O)c1cc(-c2cccc(NC(=O)Nc3cc(OC)ccc3OC)c2)on1 | Acinetobacter baumannii | microbial growth, broth dilution | BAA1605 | – | MIC | > 64 µg/mL |
| CC1CCCC2(C1)SC(C)C(=O)N2NC(=O)c1[nH]c2ccc(Cl)cc2c1-c1ccccc1 (centres unmarked) | Enterovirus B | viral replication, inhibitor | Vero, B4 | – | EC50 | > 100 µM |
| COC(=O)c1cc(-c2cccc(NC(=O)Nc3ccc(C)cc3)c2)on1 | Acinetobacter baumannii | microbial growth, broth dilution | BAA1605 | – | MIC | > 64 µg/mL |
| C=C1CC[C@H](O)C/C1=C/C=C1\CCC[C@]2(C)[C@@H]([C@H](C)CCCC(C)C)CC[C@@H]12 | Hepatitis C virus | viral replication, inhibitor, luciferase | BM4-5, GETYPE1B | 5 days, replicon | EC50 | 3.8 µM |
| CC(C)(C)C1CCC2(CC1)SCC(=O)N2NC(=O)c1[nH]c2ccc(Cl)cc2c1-c1ccccc1 (centres unmarked) | Enterovirus B | viral replication, inhibitor | Vero, B4 | – | EC50 | > 100 µM |
| COC(=O)c1cc(-c2cccc(NC(=O)Nc3c(C)cccc3C)c2)on1 | Acinetobacter baumannii | microbial growth, broth dilution | BAA1605 | – | MIC | > 64 µg/mL |
| COc1c(C)c2c(c(O)c1C/C=C(\C)CCC(=O)O)C(=O)OC2 | Enterovirus B | viral replication, inhibitor | Vero, B4 | – | EC50 | > 100 µM |
| CC(=O)C1=C(O)C(CC(C)C)NC1=O (centres unmarked) | Proteus mirabilis | microbial growth | ATCC25933 | – | MIC | > 200 µg/mL |
